The values that follow come from PubChem BioAssay.

Calls of active or inactive are those of the source.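 The calls were made as follows, unless noted: active = viability at or under a set limit in both replicates, limit being median viability minus 3 SD (cut at about 48% in these data, passing the limit was not always enough); inconclusive = at or under the limit in just one replicate; inactive = at or above the limit in both replicates.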

Test [1] in a line: reduced viability of SK-BR-3 breast cancer cells – cell-based, 24 h, human, pilot screen (AID 572;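 active = viability at or below 10% of carrier control in both of two separate runs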;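 also: compound exposure lasted between 18 and 24 h rather than exactly 24 h; 100% = carrier-treated control wells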). Conditions: SK-BR-3 viability, CellTiter-Glo luminescence, at 10 µM, stronger effect = lower value.
Test [2] in a line: HUVEC growth inhibition – cell-based, human, primary screen (AID 575;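 active = viability at or below 30% in both replicate assays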;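 also: 100% = median of untreated cell wells with 0.1% DMSO on each plate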). The settings on record: HUVEC proliferation, CellTiter-Glo luminescence, 72 h; at 10 µM; stronger effect = lower value. The procedure, abridged: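 Timing: 72 h treatment at 37 °C; material: HUVEC primary cells; technique: CellTiter-Glo luminescence measuring cellular ATP; controls: vehicle and MePR control wells; measure: percent of median DMSO-control luminescence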
For orientation: Cellular ATP, detected with luciferase, serves as a proxy for viable cell number.

Test [3] in a line: H69AR cell proliferation blockers – human, duplicate replicates, primary screen (AID 580).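 Also: 100% = mean luminescence of untreated wells and 0% = no signal.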 The settings on record: H69AR lung tumor cells viability, ATP luminescence, 72 h; at 10 µM; stronger effect = lower value.
Test [4] is described as follows: MRP1 drug-resistance reversers in H69AR cells – cell-based, doxorubicin co-treatment, pilot screen (AID 601;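 active = viability loss from added drug above about 55%, and viability with drug at most 40%, in both replicates, limit read from the data, passing the limit was not always enough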). Conditions: CellTiter-Glo, 72 h, at 10 µM; for differential viability (reversal): stronger effect = higher value.
A short description of test [5]: yeast transport mutant growth inhibition pilot in 384-well plates, post-Golgi transport modulator project (AID 636; in the data active = inhibition above about 31%). The settings on record: absorbance 615 nm, about 18 h, stronger effect = higher value.
The nature of test [6]: growth suppression of yeast trafficking mutant, preliminary HTS, modulators of trafficking downstream of Golgi apparatus project, 1536-format plate, OD 615 nm (AID 637; in the data active = inhibition above about 30%). Conditions: yeast transport mutant growth, absorbance 615 nm, 18 h; stronger effect = higher value.
Where [7] appears, read: H69AR cells + 2 uM doxorubicin, measured here: viability with 2 uM doxorubicin, stronger effect = lower value.
Setting [8] is: H69AR cells, compound alone cytotoxicity.

Consider `CCc1ccccc1OCCCCN1CCCC1`, for which the viability was 124% (inactive) in test [1]; 82% (inactive) in test [2]; 89.1% (inactive) in test [3]; 78.2% in test [4] (setting [7]); 89.1% in test [4] (setting [8]). For the same molecule, the differential viability (reversal) in test [4] (H69AR cells + 2 uM doxorubicin) was 10.8% (inactive). Also, the inhibition in test [5] was -5.06% (inactive); in test [6] it was -1.97% (inactive).
Consider `O=C(CSc1nc2ccccc2o1)NC(=O)NCc1ccco1`, for which the viability is 92% (inactive) in test [1]; 96.3% (inactive) in test [2]; 89.3% (inactive) in test [3]; 86.1% in test [4] (setting [7]); 89.3% in test [4] (setting [8]). Further, the differential viability (reversal) in test [4] (H69AR cells + 2 uM doxorubicin) was 3.28% (inactive). Also, the inhibition in test [5] was -3.51% (inactive); in test [6], -1.27% (inactive).
Turning to `O=C(O)c1ccc(C2SCC(=O)N2Cc2ccccc2)cc1` (stereo not drawn), the viability in test [1] was 95% (inactive); in test [2], 109% (inactive); in test [3], 96.9% (inactive); in test [4] (setting [7]), 95.6%; in test [4] (setting [8]), 96.9%. The differential viability (reversal) in test [4] (H69AR cells + 2 uM doxorubicin) was 1.26% (inactive). The inhibition in test [5] was -1.07% (inactive); in test [6], 0% (inactive).
As for `CCC1(C)Cc2c(sc3nc(SCC(=O)O)[nH]c(=O)c23)CO1` (stereo not drawn), the viability is 111% (inactive) in test [1]; 107% (inactive) in test [2]; 94.1% (inactive) in test [3]; 79.6% in test [4] (setting [7]); 94.1% in test [4] (setting [8]). For the same molecule, the differential viability (reversal) in test [4] (H69AR cells + 2 uM doxorubicin) was 14.5% (inactive). Besides, the inhibition is -1.6% (inactive) in test [5] and -10% (inactive) in test [6].
For the molecule `COc1cc(NC(=O)CSCc2cnn(-c3ccccc3)c2-n2cccc2)cc(OC)c1`, the viability was 103% (inactive) in test [1]; 67.9% (inactive) in test [2]; 80.6% (inactive) in test [3]; 75.3% in test [4] (setting [7]); 80.6% in test [4] (setting [8]). Moreover, the differential viability (reversal) in test [4] (H69AR cells + 2 uM doxorubicin) was 5.25% (inactive). The inhibition was -4.46% (inactive) in test [5] and -4.18% (inactive) in test [6].
On to `CCOC(=O)c1ccc(COC(=O)c2cc3ccccc3oc2=O)o1`, for which the viability in test [1] was 114% (inactive); in test [2], 114% (inactive); in test [3] it was 114% (inactive); in test [4] (setting [7]) it was 93.1%; in test [4] (setting [8]), 114%. Also, in test [4] (H69AR cells + 2 uM doxorubicin), the differential viability (reversal) is 20.8% (inactive). Besides, the inhibition was -5.89% (inactive) in test [5] and 0.65% (inactive) in test [6].
Turning to `Cc1ccc(S(=O)(=O)NCC(c2cccnc2)N(C)C)cc1` (stereo not drawn), the viability in test [1] was 96% (inactive); in test [2] it was 109% (inactive); in test [3], 95.1% (inactive); in test [4] (setting [7]), 103%; in test [4] (setting [8]), 95.1%. In addition, the differential viability (reversal) in test [4] (H69AR cells + 2 uM doxorubicin) was -8.1% (inactive). Also, the values for the inhibition in test [5] and in test [6] were -5.75% (inactive) and 1.82% (inactive), respectively.
Take `CCOC(=O)C1CCN(C(=O)Nc2ccc3nc(C)c(C)nc3c2)CC1`: the viability in test [1] is 101% (inactive); in test [2], 109% (inactive); in test [3], 95.5% (inactive); in test [4] (setting [7]) it was 79.6%; in test [4] (setting [8]) it was 95.5%. For the same molecule, the differential viability (reversal) in test [4] (H69AR cells + 2 uM doxorubicin) was 15.9% (inactive). Also, the inhibition is -3.87% (inactive) in test [5] and -1.09% (inactive) in test [6].
Take `CCC(=O)OC1(C#CCOc2ccc(OC)cc2)CCN(C)CC1`: the viability was 94% (inactive) in test [1]; 105% (inactive) in test [2]; 105% (inactive) in test [3]; 103% in test [4] (setting [7]); 105% in test [4] (setting [8]). Besides, the differential viability (reversal) in test [4] (H69AR cells + 2 uM doxorubicin) is 1.41% (inactive). For the same molecule, the inhibition in test [5] is -0.53% (inactive); in test [6], 1.64% (inactive).
Take `COC(=O)c1ccc(-c2ccco2)n1Cc1nc(-c2ccc(OC)c(OC)c2)oc1C`: the viability in test [1] is 125% (inactive); in test [2] it was 25.9% (active); in test [3] it was 48.8% (active); in test [4] (setting [7]) it was 57.2%; in test [4] (setting [8]) it was 48.8%. Besides, in test [4] (H69AR cells + 2 uM doxorubicin), the differential viability (reversal) was -8.4% (inactive). Further, the inhibition is -4.32% (inactive) in test [5] and 4.73% (inactive) in test [6].
In the case of `CCOCCCn1c(=NC(C)=O)c(C(=O)OCC)cc2c(=O)n3ccccc3nc21`, the viability in test [1] is 82% (inactive); in test [2], 108% (inactive); in test [3], 90.5% (inactive); in test [4] (setting [7]), 47.4%; in test [4] (setting [8]), 90.5%. Besides, the differential viability (reversal) in test [4] (H69AR cells + 2 uM doxorubicin) is 43.1% (inactive). Further, the inhibition is -0.68% (inactive) in test [5] and 2% (inactive) in test [6].

For orientation: viability means a read-out of living cells in per cent, often relative to untreated cells. Broadly, the inhibition is the change of the read-out against control, counted positive when it falls.
